Reference: ChEMBL document CHEMBL1938286, “A concise synthesis of viscolin, and its anti-inflammatory effects through the suppression of iNOS, COX-2, ERK phosphorylation and proinflammatory cytokines expressions” (Eur J Med Chem, 2012)
The source made the active and inactive calls. The calls are words filed in the database; no cut-off is given here.

Experiments:
Mus musculus [1] = experiment: Antiinflammatory activity in ICR mouse assessed as decrease in carrageenan-induced serum TNFalpha level at 10 mg/kg, ip measured after 5 hrs; assay type: functional, organism-based; parameters: dose 10 mg/kg
In short: (§1)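 Male ICR mice (18–25 g, n = 6 per group). Carrageenan was injected intraplantar into the paw, with drug given 30 min beforehand. Serum was collected at the 5th hr. Nitrite was measured colorimetrically by Griess reaction, and TNF-α by commercial ELISA. Data are mean ± SEM.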

Mus musculus [2] = experiment: Antiinflammatory activity in carrageenan-stimulated ICR mouse assessed as reduction in COX2 immunoreactive cells at 8 mg/kg, ip measured after 5 hrs; assay type: functional, organism-based; parameters: dose 8 mg/kg
Mus musculus [3] = experiment: Antioxidant activity in carrageenan-stimulated ICR mouse assessed as increase in CAT activity at 10 mg/kg, ip measured after 5 hrs; assay type: functional; details: route intraperitoneal
In short: (§2)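 Male ICR mice (n = 6 per group) received the drug 30 min before intraplantar carrageenan, and paw tissue was taken at the 5th hr. Total SOD was measured by inhibition of cytochrome c reduction, CAT by Aebi's method, and cytosolic GPx by Paglia–Valentine. Activities are in U/mg protein, given as mean ± SEM.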

Mus musculus [4] = experiment: Antiinflammatory activity in ICR mouse assessed as decrease in carrageenan-induced serum NO level at 10 mg/kg, ip measured after 5 hrs; assay type: functional, organism-based; parameters: dose 10 mg/kg; in short: as §1
Mus musculus [5] = experiment: Antioxidant activity in carrageenan-stimulated ICR mouse assessed as increase in SOD activity at 10 mg/kg, ip measured after 5 hrs; assay type: functional; details: route intraperitoneal; in short: as §2
Mus musculus [6] = experiment: Down regulation of iNOS protein expression in carrageenan-stimulated ICR mouse at 10 mg/kg, ip measured after 5 hrs by Western blot analysis; assay type: functional; details: route intraperitoneal
In short: (§3)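 Male ICR mice (18–25 g, n = 6 per group) received intraplantar carrageenan. Paw tissue was taken 5 h after carrageenan. Lysates were made in RIPA buffer and 30 µg protein run on SDS-PAGE/PVDF immunoblot with ECL detection. Band intensities were quantified relative to the carrageenan-alone group across three independent experiments.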

Mus musculus [7] = experiment: Antiinflammatory activity in ICR mouse assessed as inhibition of carrageenan-induced hind paw edema at 10 mg/kg, ip measured after 4 hrs; assay type: functional, organism-based; parameters: dose 10 mg/kg
Mus musculus [8] = experiment: Antiinflammatory activity in carrageenan-stimulated ICR mouse assessed as decrease in neutrophil number at 8 mg/kg, ip measured after 5 hrs; assay type: functional, organism-based; parameters: dose 8 mg/kg
In short: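 Male ICR mice were dosed 30 min before intraplantar carrageenan, and paw biopsies were taken 5 h later. Tissue was fixed in Dietric solution for 1 week at room temperature, dehydrated in graded ethanol and paraffin-embedded. 7-thickness sections were stained with hematoxylin–eosin or Van Gieson and examined by light microscopy.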

Mus musculus [9] = experiment: Antiinflammatory activity in ICR mouse assessed as decrease in carrageenan-induced MDA level at 10 mg/kg, ip measured after 5 hrs; assay type: functional, organism-based; parameters: dose 10 mg/kg
In short: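 Male ICR mice (n = 6 per group) were dosed 30 min before intraplantar carrageenan. MDA in the edematous paw tissue was determined at the 5th hr after carrageenan.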

Mus musculus [10] = experiment: Down regulation of COX-2 protein expression in carrageenan-stimulated ICR mouse at 10 mg/kg, ip measured after 5 hrs by Western blot analysis; assay type: functional; details: route intraperitoneal; in short: as §3
Mus musculus [11] = experiment: Antiinflammatory activity in ICR mouse assessed as inhibition of carrageenan-induced hind paw edema at 10 mg/kg, ip; assay type: functional, organism-based; parameters: dose 10 mg/kg
Mus musculus [12] = experiment: Antioxidant activity in carrageenan-stimulated ICR mouse assessed as increase in GPx activity at 10 mg/kg, ip measured after 5 hrs; assay type: functional; details: route intraperitoneal; in short: as §2
Mus musculus [13] = experiment: Antiinflammatory activity in carrageenan-stimulated ICR mouse assessed as reduction in iNOS immunoreactive cells at 8 mg/kg, ip measured after 5 hrs; assay type: functional, organism-based; parameters: dose 8 mg/kg

In the case of COc1ccc2c(c1)c(CC(=O)O)c(C)n2C(=O)c1ccc(Cl)cc1 [INDOMETHACIN], the Activity (Mus musculus [1]) is reported as “Active”, the Activity (Mus musculus [2]) is reported as “Active” and the Activity (Mus musculus [3]) is reported as 4.65 U/mg. The Activity (Mus musculus [4]) was “Active”, the Activity (Mus musculus [5]) was 3.85 U/mg and the Activity (Mus musculus [6]) was 69.1%. The Activity (Mus musculus [7]) was “Active”, the Activity (Mus musculus [8]) was “Active” and the Activity (Mus musculus [9]) was “Active”. The Activity (Mus musculus [10]) was 73.1%, the Activity (Mus musculus [11]) was “Active” and the Activity (Mus musculus [12]) was 10.45 U/mg. For the same compound, the Activity (Mus musculus [13]) was “Active”.
